Assay results pooled from the literature.
Observed: cell growth or viability

SMILES | cell line | test | conditions | endpoint | result
CCCCCCCCCCCCCCCCCCOc1ccccc1CC(=O)OCC[N+](C)(C)C | NCI-H226 | SRB | 10 µM | inhibition | 71.3%
Cc1n[nH]c2ccc3nc(-c4ccc(C(=O)NCCN(C)C)cc4F)c4c(c3c12)CCCC4 | U-937 |  | 72 h | GI50 | 0.183 µM
COc1cccc2c1C(=O)c1c(O)c3c(c(O)c1C2=O)C[C@@](O)(C(=O)CO)C[C@@H]3O[C@H]1C[C@H](N)[C@H](O)[C@H](C)O1 | U-937 |  | 96 h | IC50 | 0.0222 µM
CC1=CC(=O)c2ccccc2C1=O | HuCC-A1 | MTT |  | IC50 | 23 µM
CC(C)(C)c1cc(NC(=O)Nc2ccc(-c3cn4c(n3)sc3cc(OCCN5CCOCC5)ccc34)cc2)no1 | ML-2 |  | 72 h | GI50 | > 10 µM
CCCCCCCCCCCCCCCCCCOc1cccc(CC(=O)OCCC[N+](C)(C)C)c1 | NCI-H226 | SRB | 10 µM | inhibition | 15%
O=C(NO)c1ccc(Cn2cnc3c(Nc4ccc(Br)cc4F)ncnc32)cc1 | U-937 | MTT | 72 h | IC50 | 2.16 µM
Cc1nc(Nc2ncc(C(=O)Nc3c(C)cccc3Cl)s2)cc(N2CC[C@H](O)C2)n1 | SU-DHL-8 | ATP luminescence | 10 µM, 72 h | inhibition | 8%
CCCCCCCCCCCCCCCCCCOc1cccc(CC(=O)OCC[N+](C)(C)C)c1 | NCI-H226 | SRB | 10 µM | inhibition | 5.79%
O=C(NO)c1ccc(Cn2cnc3c(Nc4cccc([N+](=O)[O-])c4)ncnc32)cc1 | U-937 | MTT | 72 h | IC50 | 1.99 µM
CN(C)CCNC(=O)c1ccc(-c2nc3ccc4[nH]ncc4c3c3c2CCCC3)cc1 | ML-2 |  | 72 h | GI50 | 0.152 µM
COc1cccc2c1cc1c3c(cc4c(c32)OCO4)C(=O)N1C | HuCC-A1 | MTT | 75 h | IC50 | 26 µM
CN(C)CCNC(=O)c1ccc(-c2nc3ccc4[nH]ncc4c3c3c2CCCC3)c(F)c1 | U-937 |  | 72 h | GI50 | 2.15 µM
COc1cccc2c1C(=O)c1c(O)c3c(c(O)c1C2=O)C[C@@](O)(C(=O)CO)C[C@@H]3O[C@H]1C[C@H](N)[C@H](O)[C@H](C)O1 | HuCC-A1 | MTT | 48 h | IC50 | 0.86 µM
CCCCCCCCCCCCCCCCCCOc1cccc(CC(=O)OCC[N+]2(C)CCOCC2)c1 | NCI-H226 | SRB | 10 µM | inhibition | 6.29%
Cc1n[nH]c2ccc3nc(-c4ccc(C(=O)NCCN(C)C)cc4F)c4c(c3c12)CCCCC4 | U-937 |  | 72 h | GI50 | 1.64 µM
COc1cccc2c1C(=O)c1c(O)c3c(c(O)c1C2=O)C[C@@](O)(C(=O)CO)C[C@@H]3O[C@H]1C[C@H](N)[C@H](O)[C@H](C)O1 | HuCC-A1 | MTT | 75 h | IC50 | 0.84 µM
CCCCCCCCCCCCCCCCCCOc1cccc(CC(=O)OCC[N+]2(C)CCCCC2)c1 | NCI-H226 | SRB | 10 µM | inhibition | 10.8%
COc1ccc(Nc2ncnc3c2ncn3Cc2ccc(C(=O)NO)cc2)cc1 | U-937 | MTT | 72 h | IC50 | 1.23 µM
Cc1n[nH]c2ccc3nc(-c4ccc(C(=O)NCCN(C)C)cc4)c4c(c3c12)CCCCC4 | ML-2 |  | 72 h | GI50 | 1.07 µM
CCCCCCCCCCCCCCCCCCOCC(COP(=O)([O-])OCC[N+](C)(C)C)OC (stereo not shown) | NCI-H226 | SRB | 10 µM | inhibition | 6.1%
CN(C)CCNC(=O)c1ccc(-c2nc3ccc4[nH]ncc4c3c3c2CCCCC3)cc1 | U-937 |  | 72 h | GI50 | 1.48 µM
O=C(NO)c1ccc(Cn2cnc3c(Nc4ccc(Cl)cc4)ncnc32)cc1 | U-937 | MTT | 72 h | IC50 | 7.91 µM
C=C1C[C@@]23CC[C@H]4[C@@](C)(CCC[C@@]4(C)C(=O)O)[C@@H]2CC[C@@H]1C3 | HuCC-A1 | MTT | 75 h | IC50 | 108 µM
CCCCCCCCCCCCCCCCCCOc1ccc(CC(=O)OCC[N+](CC)(CC)CC)cc1 | NCI-H226 | SRB | 10 µM | inhibition | 16.1%
CN1CCC(NC2CCc3[nH]c4c(C(N)=O)ccc(-c5ccccc5Cl)c4c3C2)CC1 (stereo not shown) | U-937 |  | 96 h | IC50 | 0.0076 µM
CCCCCCCCCCCCCCCCCCOc1ccccc1CC(=O)OCC[N+]1(C)CCCC1 | NCI-H226 | SRB | 10 µM | inhibition | 86.6%
CCc1nc(C(N)=O)c(Nc2ccc(N3CCC(N4CCN(C)CC4)CC3)c(OC)c2)nc1NC1CCOCC1 | U-937 |  | 72 h | GI50 | 4.39 µM
